What was measured:
Cortical neurone [1] = assay: Growth promoting activity in axon relative to control; assay type: functional, Mus musculus; set-up: concentration or dose not given beside the values
Summary of the method: (§1)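 Cortical neurons from E15 mouse embryos, trypsin-dissociated, grown 24 h on poly-L-lysine coverslips (37 °C, 5% CO2). On day 2, compound added for 24 h under the same conditions. On day 3, cells fixed and immunostained with anti-phosphoneurofilament (SMi312) and an Alexa488 secondary. Axonal growth given as % variation from control conditions; means ± SEM.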

[2] = test system: Radical scavenging activity; assay: Hydroxyl radical scavenging activity by ABTS assay; assay type: functional
Summary of the method: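 Competition assay for hydroxyl-radical scavenging in ethanolic medium: hydroxyl radicals oxidise ABTS to the stable ABTS•+ radical cation, read by absorbance at 405 nm. IC50 is the concentration giving a 50% decrease in ABTS•+, reported as the mean of three experiments.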

Cortical neurone [3] = assay: Growth promoting activity in axon at 1 nM in presence of 100 ng/ml Sema3A of glial scar; assay type: functional, Mus musculus; summary of the method: as §1
Cortical neurone [4] = assay: Growth promoting activity in axon at 1 nM; assay type: functional, Mus musculus; summary of the method: as §1
Cortical neurone [5] = assay: Growth promoting activity in axon at 1 nM in presence of 1 ug/ml myelin protein of glial scar; assay type: functional, Mus musculus; summary of the method: as §1
Cortical neurone [6] = assay: Growth promoting activity in axon at 1 nM in presence of 10 ug/ml myelin protein of glial scar; assay type: functional, Mus musculus; summary of the method: as §1
Cortical neurone [7] = assay: Growth promoting activity in axon at 100 nM in presence of 10 ug/ml myelin protein of glial scar; assay type: functional, Mus musculus; summary of the method: as §1
Cortical neurone [8] = assay: Growth promoting activity in axon at 100 nM in presence of 100 ng/ml Sema3A of glial scar; assay type: functional, Mus musculus; summary of the method: as §1
Cortical neurone [9] = assay: Growth promoting activity in axon at 100 nM; assay type: functional, Mus musculus; summary of the method: as §1
Cortical neurone [10] = assay: Growth promoting activity in axon at 100 nM in presence of 1 ug/ml myelin protein of glial scar; assay type: functional, Mus musculus; summary of the method: as §1

| Structure (SMILES) | IC50 [2] | Activity (Cortical neurone [1]) | other results |
| --- | --- | --- | --- |
| COc1cc(CCCCCCCCCCCCCCCCCCO)c(OC)c(OC)c1OC |  | 103% |  |
| COc1cc(OC)c(OC)cc1CCCCCCCCCCCCO | 720 µM | 108% |  |
| COc1cc(CCCCCCCCCCCCCCO)c(OC)c(OC)c1OC |  | 108% |  |
| CC1=C(CCCCCCCCCCCCCCCO)C(C)(C)CCC1=O | > 10000 µM | 150% | Activity (Cortical neurone [7]): 5%; Activity (Cortical neurone [8]): 10.2%; Activity (Cortical neurone [9]): 80%; Activity (Cortical neurone [10]): 28.8% |
| COc1cc(CCCCCCCCCCCCO)c(OC)c(OC)c1OC |  | 100% |  |
| Cc1c(C)c2c(c(C)c1O)CCC(C)(C(=O)O)O2 (stereo unspecified) [TROLOX] | 600 µM |  |  |
| COc1cc(CCCCCCCCCCCCCCCO)c(OC)c(OC)c1OC |  | 158% |  |
| COc1cc(CCCCCCCCCCCCCCCCO)c(OC)c(OC)c1OC |  | 127% |  |

The next lines start with results.

| IC50 [2] | Structure (SMILES) | Activity (Cortical neurone [1]) | other results |
| --- | --- | --- | --- |
| > 10000 µM | COc1ccc(OC)c(CCCCCCCCCCCCCCCCCCO)c1 | 109% |  |
| > 10000 µM | COc1ccc(OC)c(CCCCCCCCCCCCCCCCO)c1 | 120% |  |
| > 10000 µM | COc1ccc(OC)c(CCCCCCCCCCCCCCCO)c1 | 181% | Activity (Cortical neurone [3]): 12.4%; Activity (Cortical neurone [4]): 81%; Activity (Cortical neurone [5]): 18.4%; Activity (Cortical neurone [6]): -5.3% |
| 720 µM | COc1cc(OC)c(OC)cc1CCCCCCCCCCCCCCCO | 152% |  |
| 720 µM | COc1cc(OC)c(OC)cc1CCCCCCCCCCCCCCCCCCO | 106% |  |
| > 10000 µM | COc1ccc(OC)c(CCCCCCCCCCCCO)c1 | 109% |  |
| 720 µM | COc1cc(OC)c(OC)cc1CCCCCCCCCCCCCCCCO | 135% |  |
| > 10000 µM | COc1ccc(OC)c(CCCCCCCCCCCCCCO)c1 | 110% |  |
| 720 µM | COc1cc(OC)c(OC)cc1CCCCCCCCCCCCCCO | 109% |  |

From ChEMBL document CHEMBL1147691, “Quinol fatty alcohols as promoters of axonal growth” (Bioorg Med Chem Lett, 2006)
